One series addresses T1, Bile acid receptor (Homo sapiens, UniProt Q96RI1).
T1 sequence (Q96RI1 whole entry): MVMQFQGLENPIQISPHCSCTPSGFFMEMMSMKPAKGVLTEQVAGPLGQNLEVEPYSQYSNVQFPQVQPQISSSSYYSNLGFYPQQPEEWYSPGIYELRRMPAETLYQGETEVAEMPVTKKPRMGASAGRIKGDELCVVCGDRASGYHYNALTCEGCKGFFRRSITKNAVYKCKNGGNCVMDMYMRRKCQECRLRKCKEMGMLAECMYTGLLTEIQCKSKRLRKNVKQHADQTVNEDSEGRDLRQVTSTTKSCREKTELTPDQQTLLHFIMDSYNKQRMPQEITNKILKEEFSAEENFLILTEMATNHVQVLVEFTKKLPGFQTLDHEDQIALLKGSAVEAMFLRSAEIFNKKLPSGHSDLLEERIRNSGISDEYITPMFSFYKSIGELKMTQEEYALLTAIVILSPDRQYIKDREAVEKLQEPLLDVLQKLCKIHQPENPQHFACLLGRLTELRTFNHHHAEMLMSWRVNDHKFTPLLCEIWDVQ
Description: Agonist activity at GST-tagged FXR-LBD (unknown origin) assessed as biotin-labeled SRC-1 recruitment after 30 mins by Alpha Screen assay.

The target of series [1] is T2, Bile acid receptor (Homo sapiens) (UniProt Q96RI1).
T2 sequence (whole entry): T1 sequence (Q96RI1 whole entry)
Nature of the series: Agonist activity at GST-tagged FXR-LBD (unknown origin) assessed as biotin-labeled SRC-1 recruitment after 30 mins by Alpha Screen assay relative to CDCA. A digest of the protocol:
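GST-FXR-LBD (10 nM) with biotinylated SRC-1 peptide (30 nM), anti-GST acceptor and streptavidin donor beads; buffer 50 mM Tris pH 7.4, 50 mM KCl, 0.1% BSA, 1 mM DTT. Compound in DMSO, 30 min r.t., then beads 4 h dark r.t.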

Series [2] can be described thus: Solubility of the compound in pH 7.4 PBS buffer at 300 uM after 24 hrs by HPLC-ESI-MS analysis. Type of series: physicochemical. In short, it runs like this: (§1)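 Dried 1 mM stock (300 µL) was redissolved in 1 mL PBS pH 7.4 or acid solution pH 1.0 (nominal about 300 µM). Stirred 24 h at r.t., centrifuged, diluted 1:100 or 1:10, then quantified by HPLC-ESI-MS/MS in MRM mode against a 6-point calibration (0.01–10 µM).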

Series [3] in a line: Solubility of the compound in pH 1 HCl solution at 300 uM after 24 hrs by HPLC-ESI-MS analysis. Type of series: physicochemical. In short, it runs like this:
as §1

The nature of series [4]: Octanol-HCl distribution coefficient, log P of the compound at pH 1 at 1 uM after 24 hrs by shake flask method. In kind it is physicochemical. A digest of the protocol:
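Shake-flask method, 1 µM bile acid in mutually pre-saturated 1-octanol/DPBS pH 7.4 or 1-octanol/HCl pH 1.0 (50:50). Equilibrated 24 h with stirring at r.t., then centrifuged. Aqueous-phase concentration before and after partition measured by HPLC-ESI-MS/MS.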

The next series deals with albumin (Bos taurus, UniProt P02769). Nature of the series: Binding affinity to bovine serum albumin at 10 uM after 24 hrs by equilibrium dialysis method. The settings on record: cattle, read-out: PB (converted). Type of series: ADME.

In brackets after ≈: the same amount, converted by molar mass.

Chain of albumin (P02769 whole entry): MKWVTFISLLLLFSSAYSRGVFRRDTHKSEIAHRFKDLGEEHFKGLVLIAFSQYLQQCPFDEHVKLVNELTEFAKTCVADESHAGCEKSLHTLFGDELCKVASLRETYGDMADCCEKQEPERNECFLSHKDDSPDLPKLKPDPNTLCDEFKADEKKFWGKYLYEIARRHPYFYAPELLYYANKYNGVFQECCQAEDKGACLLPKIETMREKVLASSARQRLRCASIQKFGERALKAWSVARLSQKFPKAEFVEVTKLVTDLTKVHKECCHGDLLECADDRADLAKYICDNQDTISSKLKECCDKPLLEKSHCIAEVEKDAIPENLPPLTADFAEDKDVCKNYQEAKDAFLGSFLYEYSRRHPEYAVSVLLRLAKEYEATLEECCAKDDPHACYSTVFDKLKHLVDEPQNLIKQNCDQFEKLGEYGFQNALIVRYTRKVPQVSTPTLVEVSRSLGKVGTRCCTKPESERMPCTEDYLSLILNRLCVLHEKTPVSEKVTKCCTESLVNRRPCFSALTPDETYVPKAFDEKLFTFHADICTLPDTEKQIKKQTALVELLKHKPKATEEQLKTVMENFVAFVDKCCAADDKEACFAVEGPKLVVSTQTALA

Consider `C[C@H](CCC(=O)O)[C@H]1CC[C@H]2[C@@H]3CC[C@@H]4C[C@H](O)CC[C@]4(C)[C@H]3C[C@H](O)[C@]12C` [DEOXYCHOLIC ACID], for which the EC50 at Bile acid receptor stood at 45 µM. Moreover, in series [1], the Efficacy stood at 7%.

On to `C[C@H](CCC(=O)O)[C@H]1CC[C@H]2[C@@H]3[C@H](O)C[C@@H]4C[C@H](O)CC[C@]4(C)[C@H]3CC[C@]12C` [CHENODIOL], for which the solubility at 24 h, 300 µM was 282 µM (≈ 111 µg/mL) in series [2] and 33 µM (≈ 13 µg/mL) in series [3]. In addition, the logD at 24 h, 1 µM in series [4] was determined as 2.5. Further, the fraction unbound at 24 h, 10 µM at albumin is 0.015.

Source of the values: ChEMBL document CHEMBL4145453, “Synthesis, physicochemical properties, and biological activity of bile acids 3-glucuronides: Novel insights into bile acid signalling and detoxification” (Eur J Med Chem, 2018).
